Measurements reported in ChEMBL document CHEMBL1137710, “Synthesis and in vitro antitumor activity of new quinoxaline derivatives” (2009).

Legend:
Format in all cases: functional
A498 = test: Growth inhibition of human A498 cells after 48 hrs by sulforhodamine B assay; settings: A498, 48 h; for CC50: read-out: pLC50 (the source's name) (converted); for TGI: read-out: pTGI (converted)
Summary of the method: (§1)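 NCI 60-human-tumor-cell-line panel, with compounds tested over a 5-log dose range. Values are taken from dose-response curves as log10 molar concentrations: GI50 is 50% net growth inhibition, TGI is total growth inhibition, and LC50 is 50% net cell death.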

ACHN = test: Growth inhibition of human ACHN cells after 48 hrs by sulforhodamine B assay; settings: for TGI: read-out: pTGI (converted)
SF-295 = test: Growth inhibition of human SF295 cells after 48 hrs by sulforhodamine B assay; settings: SF-295, 48 h; for TGI: read-out: pTGI (converted); summary of the method: as §1
DU-145 = test: Growth inhibition of human DU145 cells after 48 hrs by sulforhodamine B assay; settings: DU-145, 48 h; for CC50: read-out: pLC50 (the source's name) (converted); for TGI: read-out: pTGI (converted); summary of the method: as §1
EKVX = test: Growth inhibition of human EKVX cells after 48 hrs by sulforhodamine B assay; settings: for TGI: read-out: pTGI (converted); summary of the method: as §1
SN12C = test: Growth inhibition of human SN12C cells after 48 hrs by sulforhodamine B assay; settings: for CC50: read-out: pLC50 (the source's name) (converted); for TGI: read-out: pTGI (converted)
Summary of the method: (§2)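 Run in the NCI 60-human-tumour-cell-line panel, tested over a 5-log dose range. Dose–response curves gave three values per cell line, each as a log10 molar concentration: GI50 (50% inhibition of net cell growth), TGI (total inhibition of net growth) and LC50 (50% net cell death). The mean graph midpoint is the arithmetic mean over all lines, with insensitive lines entered at the highest concentration tested.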

SK-MEL-2 = test: Growth inhibition of human SK-MEL-2 cells after 48 hrs by sulforhodamine B assay; settings: SK-MEL-2, 48 h; for CC50: read-out: pLC50 (the source's name) (converted); for TGI: read-out: pTGI (converted); summary of the method: as §1
T47D = test: Growth inhibition of human T47D cells after 48 hrs by sulforhodamine B assay; settings: for CC50: read-out: pLC50 (the source's name) (converted); for TGI: read-out: pTGI (converted); summary of the method: as §2
SK-MEL-5 = test: Growth inhibition of human SK-MEL-5 cells after 48 hrs by sulforhodamine B assay; settings: SK-MEL-5, 48 h; for CC50: read-out: pLC50 (the source's name) (converted); for TGI: read-out: pTGI (converted); summary of the method: as §1
OVCAR-5 = test: Growth inhibition of human OVCAR5 cells after 48 hrs by sulforhodamine B assay; settings: OVCAR-5, 48 h; for CC50: read-out: pLC50 (the source's name) (converted); for TGI: read-out: pTGI (converted); summary of the method: as §1
MDA-MB-231 = test: Growth inhibition of human MDA-MB-231 cells after 48 hrs by sulforhodamine B assay; settings: MDA-MB-231, 48 h; for CC50: read-out: pLC50 (the source's name) (converted); for TGI: read-out: pTGI (converted); summary of the method: as §1
SNB-75 = test: Growth inhibition of human SNB75 cells after 48 hrs by sulforhodamine B assay; settings: SNB-75, 48 h; for TGI: read-out: pTGI (converted); summary of the method: as §2
SR = test: Growth inhibition of human SR cells after 48 hrs by sulforhodamine B assay; settings: for TGI: read-out: pTGI (converted); summary of the method: as §2
RXF 393 = test: Growth inhibition of human RXF393 cells after 48 hrs by sulforhodamine B assay; settings: RXF 393, 48 h; for CC50: read-out: pLC50 (the source's name) (converted); for TGI: read-out: pTGI (converted); summary of the method: as §1
HCT-116 = test: Growth inhibition of human HCT116 cells after 48 hrs by sulforhodamine B assay; settings: HCT-116, 48 h; for TGI: read-out: pTGI (converted); summary of the method: as §1
COLO 205 = test: Growth inhibition of human COLO205 cells after 48 hrs by sulforhodamine B assay; settings: COLO 205, 48 h; for TGI: read-out: pTGI (converted); summary of the method: as §1
Malme-3M = test: Growth inhibition of human MALME-3M cells after 48 hrs by sulforhodamine B assay; settings: for CC50: read-out: pLC50 (the source's name) (converted); for TGI: read-out: pTGI (converted); summary of the method: as §1
UACC-257 = test: Growth inhibition of human UACC257 cells after 48 hrs by sulforhodamine B assay; settings: UACC-257, 48 h; for CC50: read-out: pLC50 (the source's name) (converted); for TGI: read-out: pTGI (converted); summary of the method: as §2
A549 = test: Growth inhibition of human A549 cells after 48 hrs by sulforhodamine B assay; settings: A549, 48 h; for TGI: read-out: pTGI (converted); summary of the method: as §1
NCI-H460 = test: Growth inhibition of human NCI-H460 cells after 48 hrs by sulforhodamine B assay; settings: NCI-H460, 48 h; for TGI: read-out: pTGI (converted); summary of the method: as §1
NCI-H23 = test: Growth inhibition of human NCI-H23 cells after 48 hrs by sulforhodamine B assay; settings: NCI-H23, 48 h; for TGI: read-out: pTGI (converted); summary of the method: as §1
HT-29 = test: Growth inhibition of human HT-29 cells after 48 hrs by sulforhodamine B assay; settings: HT-29, 48 h; for TGI: read-out: pTGI (converted); summary of the method: as §1
CCRF-CEM = test: Growth inhibition of human CCRF-CEM cells after 48 hrs by sulforhodamine B assay; settings: for TGI: read-out: pTGI (converted); summary of the method: as §1
TK-10 = test: Growth inhibition of human TK10 cells after 48 hrs by sulforhodamine B assay; settings: TK-10, 48 h; for CC50: read-out: pLC50 (the source's name) (converted); for TGI: read-out: pTGI (converted); summary of the method: as §2
BT-549 = test: Growth inhibition of human BT549 cells after 48 hrs by sulforhodamine B assay; settings: BT-549, 48 h; for CC50: read-out: pLC50 (the source's name) (converted); for TGI: read-out: pTGI (converted); summary of the method: as §1
SK-OV-3 = test: Growth inhibition of human SKOV3 cells after 48 hrs by sulforhodamine B assay; settings: SK-OV-3, 48 h; for CC50: read-out: pLC50 (the source's name) (converted); for TGI: read-out: pTGI (converted); summary of the method: as §1
HOP-92 = test: Growth inhibition of human HOP92 cells after 48 hrs by sulforhodamine B assay; settings: HOP-92, 48 h; for TGI: read-out: pTGI (converted); summary of the method: as §1
KM12 = test: Growth inhibition of human KM12 cells after 48 hrs by sulforhodamine B assay; settings: KM12, 48 h; for TGI: read-out: pTGI (converted); summary of the method: as §1
NCI-H226 = test: Growth inhibition of human NCI-H226 cells after 48 hrs by sulforhodamine B assay; settings: NCI-H226, 48 h; for TGI: read-out: pTGI (converted); summary of the method: as §1

## COc1cc(OC)cc(Oc2nc3cc(N)cc(N)c3nc2-c2ccccc2)c1
A498
  GI50: > 100 µM
  CC50: > 100 µM
  TGI: > 100 µM
ACHN
  GI50: 14.8 µM
  TGI: 33.9 µM
SF-295
  GI50: 2.19 µM
  TGI: 8.51 µM
DU-145
  GI50: 21.9 µM
  CC50: > 100 µM
  TGI: 57.5 µM
EKVX
  GI50: 3.8 µM
  TGI: 19.5 µM
SN12C
  GI50: 17 µM
  CC50: 69.2 µM
  TGI: 34.7 µM
SK-MEL-2
  GI50: 2.29 µM
  CC50: 38 µM
  TGI: 10.2 µM
T47D
  GI50: 2340 nM
  CC50: 51.3 µM
  TGI: 9.12 µM
SK-MEL-5
  GI50: 1.91 µM
  CC50: 24.5 µM
  TGI: 6.46 µM
OVCAR-5
  GI50: 3.24 µM
  CC50: 40.7 µM
  TGI: 16.2 µM
MDA-MB-231
  GI50: 3.98 µM
  CC50: 87.1 µM
  TGI: 21.9 µM
SNB-75
  GI50: 126 nM
  TGI: 2.69 µM
SR
  GI50: 1860 nM
  TGI: 28.8 µM
RXF 393
  GI50: 5.37 µM
  CC50: 44.7 µM
  TGI: 18.2 µM
HCT-116
  GI50: 2.34 µM
  TGI: 10 µM
COLO 205
  GI50: 10.7 µM
  TGI: 22.4 µM
Malme-3M
  GI50: 0.427 µM
  CC50: 30.2 µM
  TGI: 5.13 µM
UACC-257
  GI50: 2.19 µM
  CC50: 37.2 µM
  TGI: 12.3 µM
A549
  GI50: 2.88 µM
  TGI: 13.2 µM
NCI-H460
  GI50: 2.95 µM
  TGI: 12.6 µM
NCI-H23
  GI50: 1.7 µM
  TGI: 12.6 µM
HT-29
  GI50: 4.37 µM
  TGI: 17.8 µM
CCRF-CEM
  GI50: 1950 nM
  TGI: 8.71 µM
TK-10
  GI50: 28.2 µM
  CC50: > 100 µM
  TGI: 57.5 µM
BT-549
  GI50: 1.48 µM
  CC50: 38 µM
  TGI: 6.92 µM
SK-OV-3
  GI50: 3.47 µM
  CC50: 69.2 µM
  TGI: 16.2 µM
HOP-92
  GI50: 1.35 µM
  TGI: 8.91 µM
KM12
  GI50: 1.02 µM
  TGI: 6.03 µM
NCI-H226
  GI50: 6.61 µM
  TGI: 42.7 µM

## COc1ccc(CNc2nc3cc(N)cc(N)c3nc2-c2ccccc2)cc1
A498
  GI50: > 100 µM
  CC50: > 100 µM
  TGI: > 100 µM
ACHN
  GI50: 14.8 µM
  TGI: 33.9 µM
ACHN; read-out: pLC50 (the source's name) (converted)
  CC50: 75.9 µM
SF-295
  GI50: 17.8 µM
  LC50 (50% net cell kill): 58.9 µM
  TGI: 32.4 µM
DU-145
  GI50: 21.9 µM
  CC50: > 100 µM
  TGI: 57.5 µM
EKVX
  GI50: 14.8 µM
  LC50 (50% net cell kill): 53.7 µM
  TGI: 28.2 µM
SN12C
  GI50: 17 µM
  CC50: 69.2 µM
  TGI: 34.7 µM
SK-MEL-2
  GI50: 14.8 µM
  CC50: 57.5 µM
  TGI: 28.8 µM
T47D
  GI50: 2820 nM
  CC50: 72.4 µM
  TGI: 11 µM
SK-MEL-5
  GI50: 17.8 µM
  CC50: 56.2 µM
  TGI: 31.6 µM
OVCAR-5
  GI50: 20.9 µM
  CC50: > 100 µM
  TGI: 45.7 µM
MDA-MB-231
  GI50: 2.88 µM
  CC50: 64.6 µM
  TGI: 13.8 µM
SNB-75
  LC50: 72.4 µM
  TGI: 30.2 µM
SR
  GI50: 4070 nM
  LC50 (concentration giving 50% net cell death): > 100 µM
  TGI: > 100 µM
RXF 393
  GI50: 5.37 µM
  CC50: 44.7 µM
  TGI: 18.2 µM
HCT-116
  GI50: 14.5 µM
  LC50 (concentration causing 50% net cell death): 52.5 µM
  TGI: 27.5 µM
COLO 205
  GI50: 15.5 µM
  LC50 (50% net cell kill): 74.1 µM
  TGI: 33.9 µM
Malme-3M
  GI50: 10.7 µM
  CC50: 47.9 µM
  TGI: 22.4 µM
UACC-257
  GI50: 16.2 µM
  CC50: 56.2 µM
  TGI: 30.2 µM
A549
  GI50: 21.4 µM
  LC50: > 100 µM
  TGI: 60.3 µM
NCI-H460
  GI50: 20.4 µM
  LC50 (50% net cell kill): > 100 µM
  TGI: 47.9 µM
NCI-H23
  GI50: 17 µM
  LC50 (50% net cell kill concentration): 70.8 µM
  TGI: 34.7 µM
HT-29
  GI50: 24.5 µM
  LC50: > 100 µM
  TGI: 60.3 µM
CCRF-CEM
  GI50: 3390 nM
  LC50: > 100 µM
  TGI: 64.6 µM
TK-10
  GI50: 28.2 µM
  CC50: > 100 µM
  TGI: 57.5 µM
BT-549
  GI50: 6.46 µM
  CC50: > 100 µM
  TGI: 30.9 µM
SK-OV-3
  CC50: > 100 µM
  TGI: 57.5 µM
HOP-92
  GI50: 12.9 µM
  LC50 (50% net cell death): > 100 µM
  TGI: 37.2 µM
KM12
  GI50: 13.2 µM
  LC50 (50% net cell kill): > 100 µM
  TGI: 26.3 µM
NCI-H226
  GI50: 20.4 µM
  LC50: > 100 µM
  TGI: 70.8 µM
